Assay results taken from ChEMBL document CHEMBL1139414, “Conformationally constrained analogues of diacylglycerol. 29. Cells sort diacylglycerol-lactone chemical zip codes to produce diverse and selective biological activities” (J Med Chem, 2008).

Biological target: Protein kinase C alpha type (Mus musculus, UniProt P20444)
Assay: Displacement of [3H]PDBu form mouse PKCalpha by scintillation counting
Summary of the method: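 Partially purified mouse PKCα; competition with [³H]PDBU. ID50 obtained by fitting a sigmoidal competition curve and converted to Ki = ID50/(1+L/Kd). Pure compounds tested at 6–7 concentrations; crude library compounds at a single 1 μM concentration. Triplicates per concentration, at least three experiments; mean ± SEM.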

Row | Compound | Ki
1 | CC(C)C(=O)OCC1(CO)C/C(=C/c2ccc(F)cc2)C(=O)O1 (racemic) | 0.273 µM
2 | CN(C)c1ccc(/C=C2/CC(CO)(COC(=O)c3ccc(C(F)(F)F)cc3)OC2=O)cc1 (racemic) | 0.515 µM
3 | Cc1ccc(C(=O)OCC2(CO)C/C(=C/c3ccc(N(C)C)cc3)C(=O)O2)cc1 (racemic) | 0.406 µM
4 | Cc1cc(C)c(C(=O)OCC2(CO)C/C(=C/c3ccc(N(C)C)cc3)C(=O)O2)c(C)c1 (racemic) | 0.517 µM
5 | COc1ccc(/C=C2/CC(CO)(COC(=O)c3ccccc3)OC2=O)cc1 (racemic) | 0.299 µM
6 | COc1ccc(/C=C2/CC(CO)(COC(=O)C3CCCCC3)OC2=O)cc1 (racemic) | 0.156 µM
7 | O=C1OC(CO)(COC(=O)c2ccc([N+](=O)[O-])cc2)C/C1=C/c1ccc(C(F)(F)F)cc1 (racemic) | 0.164 µM
8 | COc1ccc(/C=C2/CC(CO)(COC(=O)c3ccc(C(F)(F)F)cc3)OC2=O)cc1 (racemic) | 0.149 µM
9 | COc1ccc(/C=C2/CC(CO)(COC(=O)c3ccc([N+](=O)[O-])cc3)OC2=O)cc1 (racemic) | 0.552 µM
10 | Cc1ccc(C(=O)OCC2(CO)C/C(=C/c3ccc([N+](=O)[O-])cc3)C(=O)O2)cc1 (racemic) | 0.212 µM
11 | O=C1OC(CO)(COC(=O)c2ccccc2)C/C1=C/c1ccc([N+](=O)[O-])cc1 (racemic) | 0.32 µM
12 | CN(C)c1ccc(C(=O)OCC2(CO)C/C(=C/c3ccc([N+](=O)[O-])cc3)C(=O)O2)cc1 (racemic) | 1.08 µM
13 | Cc1ccccc1C(=O)OCC1(CO)C/C(=C/c2ccc([N+](=O)[O-])cc2)C(=O)O1 (racemic) | 0.171 µM
14 | CC(C)c1cc(C(C)C)c(C(=O)OCC2(CO)C/C(=C/c3ccc([N+](=O)[O-])cc3)C(=O)O2)c(C(C)C)c1 (racemic) | 0.124 µM
15 | CCCCCCC(=O)OCC1(CO)C/C(=C/c2ccc([N+](=O)[O-])cc2)C(=O)O1 (racemic) | 0.0938 µM
16 | O=C1OC(CO)(COC(=O)C2CCCCC2)C/C1=C/c1ccc([N+](=O)[O-])cc1 (racemic) | 0.105 µM
17 | CC(C)C(=O)OCC1(CO)C/C(=C/c2ccc(Cl)cc2)C(=O)O1 (racemic) | 0.0882 µM
18 | CC(C)C(=O)OCC1(CO)C/C(=C/c2ccc(Cl)c(F)c2)C(=O)O1 (racemic) | 0.0876 µM
19 | COc1ccc(/C=C2/CC(CO)(COC(=O)c3ccc(C)cc3)OC2=O)cc1 (racemic) | 0.181 µM
20 | COc1ccc(/C=C2/CC(CO)(COC(=O)c3ccccc3C)OC2=O)cc1 (racemic) | 0.173 µM
21 | COc1ccc(C(=O)OCC2(CO)C/C(=C/c3ccc(C(F)(F)F)cc3)C(=O)O2)cc1 (racemic) | 0.0865 µM
22 | CN(C)c1ccc(C(=O)OCC2(CO)C/C(=C/c3ccc(C(F)(F)F)cc3)C(=O)O2)cc1 (racemic) | 0.095 µM
23 | CC(C)c1cc(C(C)C)c(C(=O)OCC2(CO)C/C(=C/c3ccc(N(C)C)cc3)C(=O)O2)c(C(C)C)c1 (racemic) | 0.66 µM
24 | Cc1ccccc1C(=O)OCC1(CO)C/C(=C/c2ccc(N(C)C)cc2)C(=O)O1 (racemic) | 0.376 µM
25 | CCCCCCC(=O)OCC1(CO)C/C(=C/c2ccc(OC)cc2)C(=O)O1 (racemic) | 0.113 µM
26 | O=C1OC(CO)(COC(=O)c2ccc(C(F)(F)F)cc2)C/C1=C/c1ccc([N+](=O)[O-])cc1 (racemic) | 0.176 µM

These reach a lower Ki. Values come first.

Row | Ki | Compound
27 | 0.0348 µM | CC(C)C(=O)OCC1(CO)C/C(=C/c2ccc(-c3ccc(C(F)(F)F)cc3)cc2)C(=O)O1 (racemic)
28 | 0.0296 µM | CCCC(CCC)C(=O)OCC1(CO)C/C(=C/c2ccccc2C(F)(F)F)C(=O)O1 (racemic)
29 | 0.0155 µM | CCCC(CCC)C(=O)OCC1(CO)C/C(=C/c2cccc(C(F)(F)F)c2)C(=O)O1 (racemic)
30 | 0.0726 µM | CC(C)C(=O)OCC1(CO)C/C(=C/c2ccc(Br)cc2)C(=O)O1 (racemic)
31 | 0.0273 µM | CCCC(CCC)C(=O)OCC1(CO)C/C(=C/c2cc(C(F)(F)F)cc(C(F)(F)F)c2)C(=O)O1 (racemic)
32 | 0.0828 µM | CC(C)C(=O)OCC1(CO)C/C(=C/c2cc(C(F)(F)F)cc(C(F)(F)F)c2)C(=O)O1 (racemic)
33 | 0.078 µM | CC(C)C(=O)OCC1(CO)C/C(=C/c2ccc(C(F)(F)F)cc2)C(=O)O1 (racemic)
34 | 0.0547 µM | CC(C)C(=O)OCC1(CO)C/C(=C/c2ccc(OC(F)(F)F)cc2)C(=O)O1 (racemic)
35 | 0.0107 µM | CCCC(CCC)C(=O)OCC1(CO)C/C(=C/c2ccc(Br)cc2)C(=O)O1 (racemic)
36 | 0.0274 µM | CCCCC(CC)C(=O)OCC1(CO)C/C(=C/c2ccc(-c3ccc(C(F)(F)F)cc3)cc2)C(=O)O1 (racemic)
37 | 0.0539 µM | CCCCC(CC)C(=O)OCC1(CO)C/C(=C/c2ccc(OC)cc2)C(=O)O1 (racemic)
38 | 0.0152 µM | CCCCC(CC)C(=O)OCC1(CO)C/C(=C/c2ccc(OC(F)(F)F)cc2)C(=O)O1 (racemic)
39 | 0.0228 µM | CCCCC(CC)C(=O)OCC1(CO)C/C(=C/c2ccccc2C(F)(F)F)C(=O)O1 (racemic)
40 | 0.0173 µM | CCCCC(CC)C(=O)OCC1(CO)C/C(=C/c2cc(C(F)(F)F)cc(C(F)(F)F)c2)C(=O)O1 (racemic)
41 | 0.0094 µM | CCCCC(CC)C(=O)OCC1(CO)C/C(=C/c2cccc(C(F)(F)F)c2)C(=O)O1 (racemic)
42 | 0.0406 µM | CCCC(CCC)C(=O)OCC1(CO)C/C(=C/c2ccc(-c3ccc(C(F)(F)F)cc3)cc2)C(=O)O1 (racemic)
43 | 0.0164 µM | CCCC(CCC)C(=O)OCC1(CO)C/C(=C/c2ccc(OC(F)(F)F)cc2)C(=O)O1 (racemic)

Row | Ki | Compound
44 | 0.0131 µM | CCCC(CCC)C(=O)OCC1(CO)C/C(=C/c2ccc(Cl)cc2)C(=O)O1 (racemic)
45 | 0.0724 µM | O=C1OC(CO)(COC(=O)c2ccc(C(F)(F)F)cc2)C/C1=C/c1ccc(C(F)(F)F)cc1 (racemic)
46 | 0.0354 µM | CCCCCCC(=O)OCC1(CO)C/C(=C/c2ccc(C(F)(F)F)cc2)C(=O)O1 (racemic)
47 | 0.053 µM | Cc1ccc(C(=O)OCC2(CO)C/C(=C/c3ccc(C(F)(F)F)cc3)C(=O)O2)cc1 (racemic)
48 | 0.0319 µM | O=C1OC(CO)(COC(=O)C2CCCCC2)C/C1=C/c1ccc(C(F)(F)F)cc1 (racemic)
49 | 0.0641 µM | O=C1OC(CO)(COC(=O)c2ccccc2)C/C1=C/c1ccc(C(F)(F)F)cc1 (racemic)
50 | 0.011 µM | CCCCC(CC)C(=O)OCC1(CO)C/C(=C/c2ccc(F)c(Cl)c2)C(=O)O1 (racemic)
51 | 0.0251 µM | Cc1cc(C)c(C(=O)OCC2(CO)C/C(=C/c3ccc(C(F)(F)F)cc3)C(=O)O2)c(C)c1 (racemic)
52 | 0.0735 µM | CCCCC(CC)C(=O)OCC1(CO)C/C(=C/c2ccc([N+](=O)[O-])cc2)C(=O)O1 (racemic)
53 | 0.0031 µM | CCCCC(CC)C(=O)OCC1(CO)C/C(=C\c2ccc([N+](=O)[O-])cc2)C(=O)O1 (racemic)
54 | 0.0606 µM | CC(C)C(=O)OCC1(CO)C/C(=C/c2ccc(F)c(Br)c2)C(=O)O1 (racemic)
55 | 0.0702 µM | CC(C)C(=O)OCC1(CO)C/C(=C/c2cccc(C(F)(F)F)c2)C(=O)O1 (racemic)
56 | 0.0085 µM | CCCCC(CC)C(=O)OCC1(CO)C/C(=C/c2ccc(Br)cc2)C(=O)O1 (racemic)
57 | 0.0478 µM | Cc1ccccc1C(=O)OCC1(CO)C/C(=C/c2ccc(C(F)(F)F)cc2)C(=O)O1 (racemic)
58 | 0.0151 µM | CCCCC(CC)C(=O)OCC1(CO)C/C(=C/c2ccc(F)cc2)C(=O)O1 (racemic)
59 | 0.0375 µM | Cc1cc(C)c(C(=O)OCC2(CO)C/C(=C/c3ccc([N+](=O)[O-])cc3)C(=O)O2)c(C)c1 (racemic)
60 | 0.07 µM | CC(C)c1cc(C(C)C)c(C(=O)OCC2(CO)C/C(=C/c3ccc(C(F)(F)F)cc3)C(=O)O2)c(C(C)C)c1 (racemic)
